The first experiment concerns the target T1, Tyrosinase (Agaricus bisporus, UniProt O42713).
T1 sequence (O42713 whole entry): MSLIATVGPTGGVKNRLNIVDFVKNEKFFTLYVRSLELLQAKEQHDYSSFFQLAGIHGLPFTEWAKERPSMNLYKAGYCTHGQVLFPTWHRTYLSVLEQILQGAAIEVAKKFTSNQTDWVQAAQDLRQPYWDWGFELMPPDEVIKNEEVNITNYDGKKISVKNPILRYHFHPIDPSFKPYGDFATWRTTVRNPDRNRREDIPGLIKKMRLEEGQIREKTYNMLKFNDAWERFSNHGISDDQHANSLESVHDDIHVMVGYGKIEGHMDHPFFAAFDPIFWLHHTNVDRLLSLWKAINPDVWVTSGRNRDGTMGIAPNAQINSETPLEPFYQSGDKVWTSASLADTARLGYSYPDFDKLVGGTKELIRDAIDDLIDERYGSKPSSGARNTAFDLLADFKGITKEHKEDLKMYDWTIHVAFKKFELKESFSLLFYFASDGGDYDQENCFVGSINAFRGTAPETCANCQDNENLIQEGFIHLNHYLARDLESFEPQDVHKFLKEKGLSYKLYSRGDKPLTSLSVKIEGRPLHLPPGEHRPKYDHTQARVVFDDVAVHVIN
As to the kind of experiment: Competitive inhibition of mushroom tyrosinase after 30 mins by Lineweaver-Burke double reciprocal plot analysis. Summed up: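 Inhibition type and Ki were determined with respect to L-tyrosine as substrate, using mushroom tyrosinase with dopachrome read-out at 492 nm. Incubation was 30 min at 37 °C in 25 mM PBS, pH 6.8.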
By Ki is commonly meant the equilibrium dissociation constant of an inhibitor or competing ligand from its target. A low value points to higher affinity. In turn, `CCCCNC(=O)c1ccc(-c2cc(OC)c(O)c(OC)c2)cc1` had a Ki of 31 µM. The compound `COc1cc(-c2ccc(C(=O)O)c(O)c2)cc(OC)c1O` showed a Ki of 15 µM. Compound `COc1cc(-c2ccc(C(=O)O)cc2)cc(OC)c1O` registered an inhibition constant (Ki) of 38 µM. The compound `COc1cc(-c2ccc(C(=O)NCc3ccccc3)c(O)c2)cc(OC)c1O` had a Ki of 60 µM.

Another experiment has as its target T1, Tyrosinase. Put plainly: Inhibition of mushroom tyrosinase after 30 mins.
What is called IC50 is the concentration at which inhibition is half-maximal. Lower therefore signals inhibition by little substance. As to `COc1cc(-c2ccc(F)cc2F)cc(OC)c1O`, it took 60 µM to reach half-maximal inhibition (IC50). The same measure, in the same setting: then `CCCCNC(=O)c1ccc(-c2cc(OC)c(O)c(OC)c2)cc1`, with 70 µM; and `CCOC(=O)c1ccc(-c2cc(OC)c(O)c(OC)c2)cc1O`, with 50 µM; and `COc1cc(-c2ccc(C(=O)NCc3ccccc3)cc2)cc(OC)c1O`, with 120 µM. As for `CCCCNC(=O)c1ccc(-c2cc(OC)c(OC)c(OC)c2)cc1`, the IC50 was more than 2000 µM. On the same count and under the same terms, then `COc1cc(-c2cccc(OC)c2F)cc(OC)c1O`, with 60 µM; and `COc1cc(-c2ccc(C)c(O)c2)cc(OC)c1O`, with 90 µM; and `COc1cc(-c2cc(F)cc(F)c2)cc(OC)c1OC`, with more than 2000 µM. As for `COc1cc(-c2cc(F)cc(F)c2)cc(OC)c1O`, 80 µM corresponded to half-maximal inhibition (IC50). That is a double-digit micromolar value. Still for that read-out and setting: then `COc1cc(-c2ccccc2C)cc(OC)c1OC`, with more than 2000 µM. Same read-out and setting: then `COc1cc(-c2ccc(C(=O)O)c(O)c2)cc(OC)c1O`, with 20 µM.

Compound `COc1cccc(-c2cc(OC)c(OC)c(OC)c2)c1F` returned a 50% inhibitory concentration (IC50) of more than 2000 µM. On the same count and under the same terms, then `COc1ccc(C(C)=O)cc1-c1cc(OC)c(OC)c(OC)c1`, with more than 2000 µM; and `COc1cc(-c2ccc(C(=O)NCc3ccccc3)c(OCc3ccccc3)c2)cc(OC)c1OC`, with more than 2000 µM; and `COc1cc(-c2ccc(F)c(F)c2)cc(OC)c1OC`, with more than 2000 µM. The same measure, in the same setting: then `COc1ccc(C(C)=O)cc1-c1cc(OC)c(O)c(OC)c1`, with 140 µM; and `COc1cc(-c2ccc(C=O)c(O)c2)cc(OC)c1OC`, with more than 2000 µM; and `COc1cc(-c2cccc(OCc3ccccc3)c2)cc(OC)c1OC`, with 550 µM. Still for that read-out and setting: with `COc1cc(-c2ccc(O[C@@H]3O[C@H](CO)[C@@H](O)[C@H](O)[C@H]3O)c(O)c2)cc(OC)c1O` [FORTUNEANOSIDE E] the figure was 140 µM.

On to `COc1cc(-c2ccc(C=O)c(OCc3ccccc3)c2)cc(OC)c1OC`, for which the IC50 is more than 2000 µM. The same measure, in the same setting: then `COc1ccc(C(C)O)cc1-c1cc(OC)c(O)c(OC)c1` (configuration not stated), with 190 µM. Take `COc1cc(-c2ccc(C(=O)NCc3ccccc3)cc2)cc(OC)c1OC`: the IC50 is more than 2000 µM. Same read-out and setting: with `CCOC(=O)c1ccc(-c2cc(OC)c(OC)c(OC)c2)cc1O` the figure was more than 2000 µM. The same measure, in the same setting: with `COc1ccc(C(C)O)cc1-c1cc(OC)c(OC)c(OC)c1` (configuration not stated) the figure was more than 2000 µM; with `COc1cc(-c2ccc(F)c(F)c2)cc(OC)c1O`, 70 µM.

As for `COc1cc(-c2ccc(C)c(O)c2)cc(OC)c1OC`, the IC50 was more than 2000 µM.

In turn, `COc1cc(-c2cccc(O)c2F)cc(OC)c1O` displayed an IC50 of 80 µM. Turning to `COc1cc(-c2ccc(C=O)c(O)c2)cc(OC)c1O`, the midpoint of inhibition, the IC50, lay at 60 µM. On the same count and under the same terms, then `COc1cc(-c2cccc(O)c2)cc(OC)c1OC`, with more than 2000 µM; and `COc1cc(-c2ccc(C(=O)O)c(OCc3ccccc3)c2)cc(OC)c1OC`, with more than 2000 µM; and `COc1cc(-c2ccccc2C)cc(OC)c1O`, with 170 µM.

Regarding `COc1cc(-c2ccc(C(=O)O)c(O)c2)cc(OC)c1OC`, the IC50 is more than 2000 µM. Compound `COc1cc(-c2ccc(O)c(OCc3ccccc3)c2)cc(OC)c1OC` came in with an IC50 of 170 µM. Still for that read-out and setting: with `COc1cc(-c2ccc(C(=O)O)cc2)cc(OC)c1O` the figure was 50 µM.

The compound `COc1cc(-c2ccc(C(=O)O)cc2)cc(OC)c1OC` came in with an IC50 of more than 2000 µM. Same read-out and setting: then `COc1cc(-c2ccc(F)cc2F)cc(OC)c1OC`, with more than 2000 µM; and `COc1cc(-c2cccc(O)c2)cc(OC)c1O`, with 90 µM; and `COc1cc(-c2ccc(C(=O)NCc3ccccc3)c(O)c2)cc(OC)c1O`, with 30 µM.

(Values after ChEMBL document CHEMBL1240521, “Design and synthesis of biphenyl derivatives as mushroom tyrosinase inhibitors” (Bioorg Med Chem, 2010).)
